# Test results published in ChEMBL document CHEMBL1142698, “Synthesis and biological evaluation of novel naphthocarbazoles as potential anticancer agents” (J Med Chem, 2005).
# Key:
# Type in all cases: functional, cell-based
# [1] = system: HT-29; experiment: In vitro antiproliferative activity against human colon carcinoma HT-29 cells
# Summary of the method: (§1)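 Cells from ATCC grown in RPMI 1640 with 10% fetal calf serum, 2 mM L-glutamine, penicillin/streptomycin and 10 mM HEPES (pH 7.4). Continuous exposure to graded concentrations for four doubling times. MTT added, then 4 h at 37 °C, formazan dissolved in DMSO and optical density read. IC50 is the concentration halving optical density versus untreated controls, from nine serial dilutions in duplicate.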
# [2] = system: L1210; experiment: In vitro antiproliferative activity against murine leukemia L1210 cells; settings: Mus musculus; summary of the method: as §1
# [3] = system: DU-145; experiment: In vitro antiproliferative activity against human prostate cancer DU145 cells; summary of the method: as §1
# [4] = system: DU-145; experiment: In vitro antiproliferative activity against human prostate cancer DU-145 cells; summary of the method: as §1
SMILES,IC50 [1],IC50 [2],IC50 [3],IC50 [4]
CN(C)CCn1c2ccccc2c2c3c(c4cc5ccccc5cc4c21)C(=O)N(C)C3=O,–,2.4 µM,4.7 µM,–
CN(C)CCN1C(=O)c2c(c3c4ccccc4[nH]c3c3cc4ccccc4cc23)C1=O,–,0.21 µM,0.29 µM,–
CN(C)CCOc1ccc2c(c1)[nH]c1c3cc4ccccc4cc3c3c(c21)C(=O)N(C)C3=O,–,1.5 µM,4.5 µM,–
C=CCn1c2ccccc2c2c3c(c4cc5ccccc5cc4c21)C(=O)N(C)C3=O,65.7 µM,34 µM,59.7 µM,–
O=C1c2c(c3c4ccc(O)cc4[nH]c3c3cc4ccccc4cc23)C(=O)N1CCNCCO,5.5 µM,0.51 µM,1.11 µM,–
CN1C(=O)c2c(c3c4ccccc4n(CCN4CCOCC4)c3c3cc4ccccc4cc23)C1=O,–,2.4 µM,–,–
CN1C(=O)c2c(c3c4ccc(O[Si](C)(C)C(C)(C)C)cc4[nH]c3c3cc4ccccc4cc23)C1=O,–,10.1 µM,5.6 µM,–
CN1C(=O)c2c(c3c4ccccc4n(CC(O)CO)c3c3cc4ccccc4cc23)C1=O (centres undefined),3.69 µM,1.26 µM,2.31 µM,–
"COC1C(O)[C@@H](O)[C@H](n2c3c(Cl)cccc3c3c4c(c5c6cccc(Cl)c6[nH]c5c32)C(=O)NC4=O)O[C@@H]1CO (single isomer, unassigned) [REBECCAMYCIN]",–,0.14 µM,–,–

# Now from value to compound:
IC50 [1],IC50 [2],IC50 [3],IC50 [4],SMILES
3.76 µM,0.29 µM,0.63 µM,–,O=C1c2c(c3c4cc(O)ccc4[nH]c3c3cc4ccccc4cc23)C(=O)N1CCNCCO
0.84 µM,0.13 µM,0.29 µM,–,CN(C)CCCN1C(=O)c2c(c3c4cc(O)ccc4[nH]c3c3cc4ccccc4cc23)C1=O
1.35 µM,0.34 µM,0.76 µM,–,CN(C)CCCN1C(=O)c2c(c3c4ccc(O)cc4[nH]c3c3cc4ccccc4cc23)C1=O
–,0.036 µM,0.108 µM,–,CN(C)CCN1C(=O)c2c(c3c4cc(O)ccc4[nH]c3c3cc4ccccc4cc23)C1=O
–,0.11 µM,0.25 µM,–,CN(C)CCN1C(=O)c2c(c3c4ccc(O)cc4[nH]c3c3cc4ccccc4cc23)C1=O
1.34 µM,0.2 µM,0.0068 µM,–,O=C1c2c(c3c4ccc(O)cc4[nH]c3c3cc4ccccc4cc23)C(=O)N1C(CO)CO
2.88 µM,1.19 µM,2.13 µM,–,O=C1c2c(c3c4cc(O)ccc4[nH]c3c3cc4ccccc4cc23)C(=O)N1C(CO)CO
–,5.2 µM,4.7 µM,–,CN1C(=O)c2c(c3c4ccc(O)cc4[nH]c3c3cc4ccccc4cc23)C1=O
–,3.9 µM,6.8 µM,–,CN1C(=O)c2c(c3c4cc(O)ccc4[nH]c3c3cc4ccccc4cc23)C1=O
–,2.9 µM,–,1.1 µM,CN1C(=O)c2c(c3c4ccccc4[nH]c3c3cc4ccccc4cc23)C1=O
